Reference: ChEMBL document CHEMBL5096209, “Structure-Activity Studies of 3,9-Diazaspiro[5.5]undecane-Based γ-Aminobutyric Acid Type A Receptor Antagonists with Immunomodulatory Effect” (J Med Chem, 2021)

Legend:
[1] = molecular target: T1, Gamma-aminobutyric acid receptor subunit alpha-4/beta-1/delta (Homo sapiens, UniProt O14764+P18505+P48169); assay: Antagonist activity at recombinant human alpha4beta1delta GABAA receptor expressed in HEK293 Flp-In cells by FMP assay; assay type: cell-based, Flp-In-293
T1 sequence (P48169 whole entry): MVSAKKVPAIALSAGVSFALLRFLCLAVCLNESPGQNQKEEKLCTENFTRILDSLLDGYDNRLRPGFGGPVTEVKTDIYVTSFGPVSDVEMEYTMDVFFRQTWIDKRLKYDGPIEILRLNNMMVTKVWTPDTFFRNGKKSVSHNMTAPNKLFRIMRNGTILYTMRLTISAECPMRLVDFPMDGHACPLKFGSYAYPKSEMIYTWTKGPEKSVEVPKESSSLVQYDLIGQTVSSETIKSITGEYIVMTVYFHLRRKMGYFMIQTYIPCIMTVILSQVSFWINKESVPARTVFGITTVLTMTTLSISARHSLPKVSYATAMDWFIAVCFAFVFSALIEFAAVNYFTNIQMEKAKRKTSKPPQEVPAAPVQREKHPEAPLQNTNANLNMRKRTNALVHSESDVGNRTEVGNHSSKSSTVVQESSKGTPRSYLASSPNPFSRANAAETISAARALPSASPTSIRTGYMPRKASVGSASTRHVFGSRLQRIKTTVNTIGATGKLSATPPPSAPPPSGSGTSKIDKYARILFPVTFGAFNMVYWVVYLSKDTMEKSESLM
T1 sequence (O14764 whole entry): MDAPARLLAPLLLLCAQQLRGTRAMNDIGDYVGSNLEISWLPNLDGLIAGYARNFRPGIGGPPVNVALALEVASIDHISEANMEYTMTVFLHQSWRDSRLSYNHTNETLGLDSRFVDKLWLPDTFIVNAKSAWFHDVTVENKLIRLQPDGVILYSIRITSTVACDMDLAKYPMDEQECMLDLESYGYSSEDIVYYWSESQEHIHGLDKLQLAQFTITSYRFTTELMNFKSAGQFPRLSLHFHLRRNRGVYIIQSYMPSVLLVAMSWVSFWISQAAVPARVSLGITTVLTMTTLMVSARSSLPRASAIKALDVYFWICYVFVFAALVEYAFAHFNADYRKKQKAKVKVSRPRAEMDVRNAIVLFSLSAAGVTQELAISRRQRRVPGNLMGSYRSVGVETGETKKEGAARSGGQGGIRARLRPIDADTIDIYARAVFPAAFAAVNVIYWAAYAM
T1 sequence (P18505 whole entry): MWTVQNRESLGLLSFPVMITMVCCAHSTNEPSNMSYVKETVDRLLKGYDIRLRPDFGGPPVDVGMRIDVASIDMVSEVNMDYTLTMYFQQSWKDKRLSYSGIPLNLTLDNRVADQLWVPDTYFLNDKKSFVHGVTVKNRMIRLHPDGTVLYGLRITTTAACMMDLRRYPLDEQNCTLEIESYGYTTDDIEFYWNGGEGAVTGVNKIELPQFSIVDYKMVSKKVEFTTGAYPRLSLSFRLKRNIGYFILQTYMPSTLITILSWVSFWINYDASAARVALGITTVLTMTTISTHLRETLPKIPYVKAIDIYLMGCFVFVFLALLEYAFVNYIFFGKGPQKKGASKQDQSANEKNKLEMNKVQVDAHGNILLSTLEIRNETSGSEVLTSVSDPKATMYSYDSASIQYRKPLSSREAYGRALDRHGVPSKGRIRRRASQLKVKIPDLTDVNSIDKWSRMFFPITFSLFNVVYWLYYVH
Procedure, shortened: (§1)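 HEK293 Flp-In cells stably expressing human δ subunit, transiently transfected with human α and β subunits (1:1) to form αβδ receptors. Read-out is the FLIPR membrane potential dye ΔRFU, baseline to peak/plateau, with GABA EC80 as agonist. Four-parameter fit of concentration–inhibition curves gives IC50, from at least three independent experiments.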

[2] = Antagonist activity at recombinant human alpha6beta2delta GABAA receptor expressed in HEK293 Flp-In cells by FMP assay; assay type: cell-based, Flp-In-293; procedure, shortened: as §1
[3] = molecular target: T2, Gamma-aminobutyric acid receptor subunit alpha-5/beta-2/gamma-2 (Homo sapiens, UniProt P18507+P31644+P47870); assay: Antagonist activity at human alpha5beta2gamma2 GABAA receptor expressed in HEK293 cells by FMP assay; assay type: cell-based
T2 sequence (P47870 whole entry): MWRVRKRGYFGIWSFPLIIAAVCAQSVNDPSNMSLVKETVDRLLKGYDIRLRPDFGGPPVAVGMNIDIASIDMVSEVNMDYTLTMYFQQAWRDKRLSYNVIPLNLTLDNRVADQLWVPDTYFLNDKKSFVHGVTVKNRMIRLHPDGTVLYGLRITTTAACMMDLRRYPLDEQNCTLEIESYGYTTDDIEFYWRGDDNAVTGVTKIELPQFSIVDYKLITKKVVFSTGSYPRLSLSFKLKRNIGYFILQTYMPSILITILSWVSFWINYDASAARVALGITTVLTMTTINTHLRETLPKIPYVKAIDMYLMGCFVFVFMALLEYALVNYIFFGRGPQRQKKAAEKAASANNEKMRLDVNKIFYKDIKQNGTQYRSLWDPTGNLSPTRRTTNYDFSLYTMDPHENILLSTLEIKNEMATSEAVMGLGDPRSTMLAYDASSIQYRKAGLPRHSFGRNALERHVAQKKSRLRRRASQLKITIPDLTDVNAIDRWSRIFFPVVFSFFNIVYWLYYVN
T2 sequence (P18507 whole entry): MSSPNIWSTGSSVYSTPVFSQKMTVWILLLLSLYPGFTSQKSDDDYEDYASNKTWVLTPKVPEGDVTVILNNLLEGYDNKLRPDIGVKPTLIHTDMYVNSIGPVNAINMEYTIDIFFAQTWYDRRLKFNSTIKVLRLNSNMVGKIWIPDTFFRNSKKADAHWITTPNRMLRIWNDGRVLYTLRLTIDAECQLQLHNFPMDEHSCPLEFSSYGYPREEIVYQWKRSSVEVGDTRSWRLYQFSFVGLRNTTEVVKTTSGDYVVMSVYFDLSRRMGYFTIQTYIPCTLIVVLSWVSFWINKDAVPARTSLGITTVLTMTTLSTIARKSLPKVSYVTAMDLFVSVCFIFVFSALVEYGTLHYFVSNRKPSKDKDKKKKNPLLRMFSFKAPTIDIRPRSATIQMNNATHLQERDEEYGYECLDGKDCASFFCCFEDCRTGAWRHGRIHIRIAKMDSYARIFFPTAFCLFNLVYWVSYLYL
T2 sequence (P31644 whole entry): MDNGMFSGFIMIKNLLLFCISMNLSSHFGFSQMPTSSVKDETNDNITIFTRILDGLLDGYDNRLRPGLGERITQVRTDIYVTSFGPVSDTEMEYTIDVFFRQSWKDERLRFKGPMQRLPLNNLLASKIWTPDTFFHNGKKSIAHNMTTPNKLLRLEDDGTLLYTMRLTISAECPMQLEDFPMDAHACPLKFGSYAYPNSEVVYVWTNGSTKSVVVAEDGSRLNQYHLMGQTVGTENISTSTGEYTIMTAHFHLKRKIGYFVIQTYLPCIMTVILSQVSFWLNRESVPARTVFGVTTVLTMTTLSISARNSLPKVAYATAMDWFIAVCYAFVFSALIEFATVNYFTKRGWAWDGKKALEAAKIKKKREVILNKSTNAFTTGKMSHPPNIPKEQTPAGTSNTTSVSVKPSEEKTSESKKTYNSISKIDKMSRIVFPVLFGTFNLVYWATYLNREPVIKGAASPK
Procedure, shortened: (§2)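 Human αβγ2 receptors in HEK293 cells: α1β2γ2 stably expressed, other αβγ2 subtypes transiently transfected into HEK293 Flp-In background cells (α:β:γ 1:1:2). FLIPR membrane potential assay with ΔRFU baseline to peak/plateau and GABA EC80 as agonist. IC50 from a four-parameter fit, at least three independent experiments.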

[4] = molecular target: T1, Gamma-aminobutyric acid receptor subunit alpha-4/beta-1/delta; assay: Antagonist activity at human alpha4beta1delta GABAA receptor expressed in HEK293 Flp-In cells by FMP assay; assay type: cell-based, Flp-In-293; procedure, shortened: as §1
[5] = Antagonist activity at human alpha6beta2delta GABAA receptor expressed in HEK293 Flp-In cells by FMP assay; assay type: cell-based, Flp-In-293; procedure, shortened: as §1
[6] = molecular target: T3, GABA-A receptor; alpha-1/beta-2/gamma-2 (Homo sapiens, UniProt P14867+P18507+P47870); assay: Antagonist activity at human alpha1beta2gamma2 GABAA receptor expressed in HEK293 cells by FMP assay; assay type: cell-based; procedure, shortened: as §2
T3 sequence (P14867 whole entry): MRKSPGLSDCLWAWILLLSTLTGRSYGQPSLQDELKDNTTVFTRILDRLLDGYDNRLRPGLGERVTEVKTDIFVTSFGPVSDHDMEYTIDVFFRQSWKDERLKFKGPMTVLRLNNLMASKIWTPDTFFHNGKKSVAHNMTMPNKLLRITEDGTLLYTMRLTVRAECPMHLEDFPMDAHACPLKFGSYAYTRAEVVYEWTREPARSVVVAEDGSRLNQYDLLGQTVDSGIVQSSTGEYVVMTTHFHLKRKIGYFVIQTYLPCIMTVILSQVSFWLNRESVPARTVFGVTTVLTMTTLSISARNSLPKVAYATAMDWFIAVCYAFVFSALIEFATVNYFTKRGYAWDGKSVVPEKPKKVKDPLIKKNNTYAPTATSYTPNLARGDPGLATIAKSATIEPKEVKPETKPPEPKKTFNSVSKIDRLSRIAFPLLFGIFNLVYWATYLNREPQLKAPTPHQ
T3 sequence (P47870 whole entry): T2 sequence (P47870 whole entry)
T3 sequence (P18507 whole entry): T2 sequence (P18507 whole entry)

[7] = Homo sapiens, Flp-In-293, read-out: pIC50 (converted)

IC50 [1] [µM]	IC50 ([1]; read-out: pIC50 (converted)) [µM]	IC50 [2, 7] [µM]	IC50 ([2]; flp-in-293) [µM]	IC50 [3] [µM]	IC50 ([3]; read-out: pIC50 (converted)) [µM]	IC50 [4] [µM]	IC50 ([4]; read-out: pIC50 (converted)) [µM]	IC50 [5, 7] [µM]	IC50 ([5]; flp-in-293) [µM]	IC50 [6] [µM]	IC50 ([6]; read-out: pIC50 (converted)) [µM]	SMILES
1.03	1.02	4.17	4.13	–	–	–	–	–	–	–	–	CC(=O)Nc1cccc(C(=O)N2CCC3(CCNCC3)CC2)c1
–	–	–	–	1.5	1.45	1.28	1.26	8.71	8.87	10	10	Cc1ccc(C(=O)N2CCC3(CCNCC3)CC2)cc1
0.088	0.0871	0.331	0.33	–	–	–	–	–	–	–	–	O=C(Nc1cccc(C(=O)N2CCC3(CCNCC3)CC2)c1)c1cccs1
–	–	–	–	0.54	0.537	0.195	0.182	1.91	1.95	2.18	2.19	Cc1cccc(C(=O)N2CCC3(CCNCC3)CC2)c1
